Hits are enriched below; roughly 2.3% of the tested compounds scored in any of these assays.
PLCb3 inh: blocks human PLC-beta3 enzyme activity; Q01970; Purified PLC-beta3, fluorogenic substrate, fluorescence; inhibition, % at 12.2 µM; 370,000 tested, 0.18% active; AID 720704; in the data active means inhibition above about 11%;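 further: 0% = median of compound wells on plate and 100% = full blocker control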
ADAM17 inh: ADAM17 inhibition, QFRET primary screen; recombinant ADAM17, EDANS/DABCYL FRET peptide cleavage; inhibition, % at 6.95 µM; 370,000 tested, 0.83% active; AID 720648;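 active means inhibition above the mean of compounds lying between control limits plus 3 SD, set per campaign, cut at about 8.5% in these data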;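 further: 0% = DMSO-only wells as the low control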
ADAM10 inh: inhibitors of human ADAM10; recombinant ADAM10, EDANS/DABCYL FRET peptide cleavage, 3 h; inhibition, % at 7 µM; 370,000 tested, 0.62% active; AID 720582;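 active means inhibition above a per-campaign cutoff equal to the mean of compounds falling between control-based bounds plus 3 SD, cut at about 20% in these data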;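 further: 0% = DMSO wells while the 100% control is not disclosed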
Target sequence (O14672 214-748 limits assumed): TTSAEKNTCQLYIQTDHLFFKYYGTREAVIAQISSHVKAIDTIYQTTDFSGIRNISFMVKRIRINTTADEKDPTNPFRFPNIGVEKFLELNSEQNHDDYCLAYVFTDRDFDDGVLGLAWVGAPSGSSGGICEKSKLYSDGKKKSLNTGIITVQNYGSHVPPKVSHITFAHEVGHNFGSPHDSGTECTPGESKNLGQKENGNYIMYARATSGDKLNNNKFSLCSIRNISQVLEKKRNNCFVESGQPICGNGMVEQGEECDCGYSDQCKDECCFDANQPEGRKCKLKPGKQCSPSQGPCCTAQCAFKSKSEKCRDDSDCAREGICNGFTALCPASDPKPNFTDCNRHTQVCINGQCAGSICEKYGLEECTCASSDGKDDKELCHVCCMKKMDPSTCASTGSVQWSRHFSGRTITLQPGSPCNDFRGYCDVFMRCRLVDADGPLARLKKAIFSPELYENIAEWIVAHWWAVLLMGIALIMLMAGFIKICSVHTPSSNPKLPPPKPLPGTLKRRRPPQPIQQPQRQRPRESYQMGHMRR
Tb MetRS inh: blocks T. brucei methionyl-tRNA synthetase activity. 360,000 tested, 0.4% active. purified T. brucei MetRS, ATP depletion, Kinase-Glo luminescence. inhibition, % at 11.9 µM;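 active means inhibition above a per-plate cutoff of the control wells' mean inhibition plus 3 SD, cut at about 5.5% in these data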;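 further: 0% = DMSO wells median and 100% = median of wells with control inhibitor compound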
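Dosing: 11.9 µM compound single dose, 0.9% DMSO; Assay system: purified T. brucei MetRS enzyme; Measured by: Kinase-Glo luciferase luminescence reporting remaining unconsumed ATP; Schedule: 15 min plus 2 h at 25 °C.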
PLCg1 inh: PLC-gamma1 (human) inhibition, primary screen; 370,000 tested, 0.84% active; inhibition, % at 12.2 µM; purified PLC-gamma1, fluorogenic substrate, fluorescence; in the data active means inhibition above about 9.5%
TbMetRS confirm: Trypanosoma brucei MetRS inhibition confirmed. shares compounds with Tb MetRS inh. T. brucei MetRS enzyme, luminescence (ATP depletion). inhibition, % at 11.9 µM. 1,400 tested, 93% active; in the data active means inhibition above about 7%
Jurkat tox: kills Jurkat cells in T. brucei MetRS counterscreen; inhibition, % at 8.3 µM; 1,400 tested, 12% active; shares compounds with Tb MetRS inh; AID 624413; Jurkat cells viability, ATP luminescence; in the data active means inhibition above about 15%;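 further: 0% = vehicle and 100% = reference inhibitor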
Tb MetRS inh FP: inhibits T. brucei methionyl tRNA synthetase in orthogonal FP test; shares compounds with Tb MetRS inh; purified T. brucei MetRS, fluorescence polarization; inhibition, % at 11.9 µM; 1,400 tested, 44% active; AID 651607; in the data active means inhibition above about 17%;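 further: 0% = vehicle wells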
* marks the source's active call; other numbers are inactive results.

Screening O=C1CC(SC(=S)C2CCCC2=O)C(=O)N1 (configuration not stated) returned PLCb3 inh -16, ADAM17 inh -4, ADAM10 inh -13, Tb MetRS inh 0 and PLCg1 inh 12*.
Screening O=C(C[C@H]1C(=O)N(c2ccccc2)C[C@@H]1Cc1ccccc1)Nc1ccc(Br)cc1 returned PLCb3 inh 8, ADAM17 inh 7, ADAM10 inh -2, Tb MetRS inh 7.6*, PLCg1 inh 7, TbMetRS confirm 18*, Jurkat tox 3 and Tb MetRS inh FP 11.
Screening C=CCn1c(Cc2nc3ccc(Cl)cc3[nH]2)n[nH]c1=S returned PLCb3 inh -14, ADAM17 inh -3, ADAM10 inh -9, Tb MetRS inh 6.7*, PLCg1 inh -14, TbMetRS confirm 21*, Jurkat tox 0 and Tb MetRS inh FP 15.
Screening Cc1ccc(NC(=O)CCNS(=O)(=O)c2cccc3nonc23)cc1 returned PLCb3 inh 1, ADAM17 inh -1, ADAM10 inh 2, Tb MetRS inh -1 and PLCg1 inh 2.
Cc1ccc(NC(=O)CN(C)C(=O)CCOc2cccc(C)c2)cc1 was read as PLCb3 inh 4, ADAM17 inh -2, ADAM10 inh -5, Tb MetRS inh 6.0*, PLCg1 inh 7, TbMetRS confirm 11*, Jurkat tox 3 and Tb MetRS inh FP 3.
Screening Cc1ccc(C)c(OCc2cc(C(=O)N(C)Cc3ccccn3)no2)c1 returned PLCb3 inh -7, ADAM17 inh 0, ADAM10 inh -1, Tb MetRS inh 0 and PLCg1 inh -1.
COc1ccccc1NC(=O)Cc1nnc(SCC(=O)Nc2ccccc2F)n1C was read as PLCb3 inh 3, ADAM17 inh -1, ADAM10 inh 11, Tb MetRS inh 0 and PLCg1 inh 3.
For CC(C)c1ccc(C(O)P(=O)(OC2CCCCC2)OC2CCCCC2)cc1 (configuration not stated) the results were PLCb3 inh -1, ADAM17 inh -4, ADAM10 inh 4, Tb MetRS inh 0 and PLCg1 inh 2.
Screening Cc1nc(SCC(=O)NCc2ccccc2)c2c(=O)n(C)c(=O)n(C)c2n1 returned PLCb3 inh 4, ADAM17 inh -3, ADAM10 inh 2, Tb MetRS inh 5.6*, PLCg1 inh -4, TbMetRS confirm 2, Jurkat tox 7 and Tb MetRS inh FP -1.
CCOC(=O)[C@]12CCC=C1N(CCC1=CCCCC1)C(=O)[C@H](CC(=O)N1CCCCC1)C2 was read as PLCb3 inh 4, ADAM17 inh -2, ADAM10 inh 1, Tb MetRS inh -1 and PLCg1 inh 2.
`O=C(Nc1ccc(S(=O)(=O)Nc2cnc3ccccc3n2)cc1)c1ccc(Cl)c([N+](=O)[O-])c1` gave PLCb3 inh -17, ADAM17 inh -12, ADAM10 inh -8, Tb MetRS inh 12*, PLCg1 inh -10, TbMetRS confirm 24*, Jurkat tox -1 and Tb MetRS inh FP 7.
For CCCCN(C(=O)c1ccncc1)c1c(N)n(CCC)c(=O)[nH]c1=O the results were PLCb3 inh -8, ADAM17 inh -3, ADAM10 inh -6, Tb MetRS inh -1 and PLCg1 inh -1.
For Cn1nnc(NCc2cc(Br)ccc2OCc2ccccc2F)n1 the results were PLCb3 inh -1, ADAM17 inh 1, ADAM10 inh 9, Tb MetRS inh 20*, PLCg1 inh 0, TbMetRS confirm 24*, Jurkat tox 9 and Tb MetRS inh FP 9.
Screening O=C(CNc1cccc2ccccc12)N/N=C/c1ccc[nH]1 returned PLCb3 inh -73, ADAM17 inh -54, ADAM10 inh -139, Tb MetRS inh 9.8*, PLCg1 inh -44, TbMetRS confirm 65*, Jurkat tox 64* and Tb MetRS inh FP 44*.
Screening COc1cc(/C=N/Nc2nc3ccccc3[nH]2)cc(OC)c1O returned PLCb3 inh -32, ADAM17 inh -9, ADAM10 inh -33, Tb MetRS inh 8.5*, PLCg1 inh -26, TbMetRS confirm 14*, Jurkat tox 30* and Tb MetRS inh FP 33*.
`O=C(CN1CCN(S(=O)(=O)N2CCOCC2)CC1)Nc1ccc(Cl)c(Cl)c1` gave PLCb3 inh -12, ADAM17 inh -2, ADAM10 inh 3, Tb MetRS inh 12*, PLCg1 inh -2, TbMetRS confirm 33*, Jurkat tox -3 and Tb MetRS inh FP 12.
Screening COc1ccc(N2C[C@H](CSC)[C@@H](CC(=O)Nc3ccc(Br)cc3)C2=O)cc1 returned PLCb3 inh 3, ADAM17 inh 6, ADAM10 inh 12, Tb MetRS inh 19*, PLCg1 inh 2, TbMetRS confirm 43*, Jurkat tox 0 and Tb MetRS inh FP 19*.
NS(=O)(=O)c1cccc(NC(=O)Cc2ccc(Cl)c(Cl)c2)c1 was read as PLCb3 inh -4, ADAM17 inh 4, ADAM10 inh 14, Tb MetRS inh 12*, PLCg1 inh 2, TbMetRS confirm 19*, Jurkat tox 6 and Tb MetRS inh FP 12.
`CCCC1S/C(=N/N=C/c2cccs2)NC1=O` (configuration not stated) gave PLCb3 inh 6, ADAM17 inh 2, ADAM10 inh 4, Tb MetRS inh -1 and PLCg1 inh 3.
For C[C@@H]1CN([C@@H](C)CO)C(=O)CCCn2cc(nn2)CO[C@H]1CN(C)C(=O)Nc1cccc(C(F)(F)F)c1 the results were PLCb3 inh 1, ADAM17 inh -6, ADAM10 inh -14 and PLCg1 inh -1.
OC(c1cc(Cl)cc(Cl)c1)c1ncc(-c2cccc(F)c2)[nH]1 (configuration not stated) was read as PLCb3 inh 3, ADAM17 inh 5, ADAM10 inh 5, Tb MetRS inh 42*, PLCg1 inh 0, TbMetRS confirm 77*, Jurkat tox -1 and Tb MetRS inh FP 55*.
